What was measured:
[1] = system: patients with relapsed or refractory hematologic malignancies; test: Phase 1 dose escalation: adverse events, DLT, MTD; assay type: in vivo
[2] = system: 20S chymotrypsin-like proteasome activity; assay type: in vivo, human
Outline: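 Chymotrypsin-like proteasome activity in patient whole blood and PBMCs, read with a fluorogenic substrate. Samples: cycle 1 day 1 predose, 1 and 24 h postdose; predose and 1 h postdose on cycle 1 day 5 and day 1 of cycles 2 and 3. Dosing was i.v. push days 1–5 with 9-d rest. Percent activity is each sample's specific activity relative to cycle 1 day 1 predose. Mean ± SEM.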

[3] = system: primary acute myeloid leukemia blasts; conditions: tested at nanomolar levels (0.1-100 nmol/L); cited from earlier work
[4] = preclinical studies; cited from earlier work
[5] = system: bortezomib-resistant MM cell lines; conditions: bortezomib-resistant MM cell lines and patient samples; cited from earlier work

## CC(C)C[C@H](NC(=O)[C@H](CCc1ccccc1)NC(=O)CN1CCOCC1)C(=O)N[C@@H](Cc1ccccc1)C(=O)N[C@@H](CC(C)C)C(=O)[C@@]1(C)CO1 [carfilzomib]
[1]; human, in vivo
  Adverse event Exertional dyspnea, Grade 2: 0 (0) n (%)
  Adverse event Exertional dyspnea, Grade 3: 0 (0) n (%)
  Adverse event Exertional dyspnea, Grade 4: 0 (0) n (%)
  Adverse event Fatigue, All Grades: 14 (48) n (%)
  Adverse event Fatigue, Grade 1: 10 (35) n (%)
  Adverse event Fatigue, Grade 2: 3 (10) n (%)
  Adverse event Fatigue, Grade 3: 1 (3) n (%)
  Adverse event Fatigue, Grade 4: 0 (0) n (%)
  Adverse event Headache, All Grades: 7 (24) n (%)
  Adverse event Headache, Grade 1: 7 (24) n (%)
  Adverse event Headache, Grade 2: 0 (0) n (%)
  Adverse event Headache, Grade 3: 0 (0) n (%)
  Adverse event Headache, Grade 4: 0 (0) n (%)
  Adverse event Hypoesthesia, All Grades: 8 (28) n (%)
  Adverse event Hypoesthesia, Grade 1: 5 (17) n (%)
  Adverse event Hypoesthesia, Grade 2: 3 (10) n (%)
  Adverse event Hypoesthesia, Grade 3: 0 (0) n (%)
  Adverse event Hypoesthesia, Grade 4: 0 (0) n (%)
  Adverse event Nausea, All Grades: 14 (48) n (%)
  Adverse event Nausea, Grade 1: 11 (38) n (%)
  Adverse event Nausea, Grade 2: 3 (10) n (%)
  Adverse event Nausea, Grade 3: 0 (0) n (%)
  Adverse event Nausea, Grade 4: 0 (0) n (%)
  Adverse event Paresthesia, All Grades: 6 (21) n (%)
  Adverse event Paresthesia, Grade 1: 4 (14) n (%)
  Adverse event Paresthesia, Grade 2: 2 (7) n (%)
  Adverse event Paresthesia, Grade 3: 0 (0) n (%)
  Adverse event Paresthesia, Grade 4: 0 (0) n (%)
  Adverse event Peripheral edema, All Grades: 7 (24) n (%)
  Adverse event Peripheral edema, Grade 1: 7 (24) n (%)
  Adverse event Peripheral edema, Grade 2: 0 (0) n (%)
  Adverse event Peripheral edema, Grade 3: 0 (0) n (%)
  Adverse event Peripheral edema, Grade 4: 0 (0) n (%)
  Adverse event Pyrexia, All Grades: 8 (28) n (%)
  Grade 3 and 4 adverse events: ALT increased, Grade 3: 1 (3) n (%)
  Grade 3 and 4 adverse events: ALT increased, Grade 4: 0 (0) n (%)
  Grade 3 and 4 adverse events: Acute bronchitis, Grade 3: 1 (3) n (%)
  Grade 3 and 4 adverse events: Acute bronchitis, Grade 4: 0 (0) n (%)
  Grade 3 and 4 adverse events: Acute bronchitis, Grades 3-4: 1 (3) n (%)
  Grade 3 and 4 adverse events: Alkaline phosphatase increased, Grade 3: 1 (3) n (%)
  Grade 3 and 4 adverse events: Alkaline phosphatase increased, Grade 4: 0 (0) n (%)
  Grade 3 and 4 adverse events: Alkaline phosphatase increased, Grades 3-4: 1 (3) n (%)
  Grade 3 and 4 adverse events: Anemia, Grade 3: 1 (3) n (%)
  Grade 3 and 4 adverse events: Anemia, Grade 4: 0 (0) n (%)
  Grade 3 and 4 adverse events: Dyspnea, Grade 3: 1 (3) n (%)
  Grade 3 and 4 adverse events: Dyspnea, Grade 4: 1 (3) n (%)
  Grade 3 and 4 adverse events: Fatigue, Grade 3: 1 (3) n (%)
  Grade 3 and 4 adverse events: Fatigue, Grade 4: 0 (0) n (%)
  Grade 3 and 4 adverse events: Fatigue, Grades 3-4: 1 (3) n (%)
  Grade 3 and 4 adverse events: Febrile neutropenia, Grade 3: 1 (3) n (%)
  Grade 3 and 4 adverse events: Febrile neutropenia, Grade 4: 0 (0) n (%)
  Grade 3 and 4 adverse events: Febrile neutropenia, Grades 3-4: 1 (3) n (%)
  Grade 3 and 4 adverse events: Gastrointestinal hemorrhage, Grade 3: 1 (3) n (%)
  Grade 3 and 4 adverse events: Gastrointestinal hemorrhage, Grade 4: 0 (0) n (%)
  Grade 3 and 4 adverse events: Gastrointestinal hemorrhage, Grades 3-4: 1 (3) n (%)
  Grade 3 and 4 adverse events: Hemoglobin decreased, Grade 3: 1 (3) n (%)
  Grade 3 and 4 adverse events: Hemoglobin decreased, Grade 4: 0 (0) n (%)
  Grade 3 and 4 adverse events: Hemoglobin decreased, Grades 3-4: 1 (3) n (%)
[1]; i.v. push on 5 consecutive days within 14-day cycles
  maximum tolerated dose (MTD): 15 mg/m^2
[1]; in vivo
  DLTs in the initial seven dose cohorts: No DLTs were observed
[2]; during the 9-day rest period
  Recovery of proteasome activity in PBMCs: generally returned to baseline
  Recovery of proteasome activity in whole blood: only partially recovered
[2]; whole blood and PBMCs, dose levels of 15 mg/m^2 and higher, 1 hour after dosing on day 1
  Proteasome inhibition after a single dose: > 75%
[2]; whole blood and PBMCs, highest dose groups, 1 h after the fifth dose
  Proteasome inhibition after the fifth consecutive day of dosing: > 90%
[3]
  autocrine- and cytokine-dependent proliferation: inhibited autocrine- and cytokine-dependent proliferation
[4]
  Time for serum concentrations to approach the limit of assay detection: ≤ 1 h
[5]
  Proliferation and apoptosis: inhibited proliferation and induced apoptosis

— PMC4019989 (Clinical cancer research : an official journal of the …, 2009)
